Data: ChEMBL document CHEMBL4842356, “Discovery, optimization, and target identification of novel coumarin derivatives as HIV-1 reverse transcriptase-associated ribonuclease H inhibitors” (Eur J Med Chem, 2021)

How the values were obtained:
[1] = system: Human immunodeficiency virus 1; test: Antiviral activity against HIV1 RES056 infected in human MT4 cells assessed as protection against virus-induced cytopathic effect incubated for 5 days by MTT assay; format: functional, organism-based; settings: Human immunodeficiency virus 1, RES056, MT4, 120 h
Outline: (§1)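 MT-4 cells (exponentially growing, resuspended at 6 × 10⁵ cells/mL) were seeded onto serial five-fold compound dilutions and infected with 100–300 CCID₅₀ virus stock, or given medium only (mock). Viability was read by MTT at 540 and 690 nm five days after infection, using the median OD of three wells. EC₅₀ is 50% protection from viral cytopathicity. CC₅₀ is 50% loss of viability in mock-infected cells.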

[2] = system: Human immunodeficiency virus 1; test: Antiviral activity against wild type HIV1 3B infected in human MT4 cells assessed as protection against virus-induced cytopathic effect incubated for 5 days by MTT assay; format: functional, organism-based; settings: Human immunodeficiency virus 1, 3B, MT4, 120 h; outline: as §1
MT4 = test: Cytotoxicity against mock-infected human MT4 cells assessed as reduction in cell viability measured after 5 days by MTT assay; format: functional; settings: MT4, 120 h, time 5 day; outline: as §1
[3] = target: Human immunodeficiency virus type 1 reverse transcriptase (Human immunodeficiency virus 1, UniProt Q72547); test: Inhibition of wild type HIV1 Reverse transcriptase RNase H expressed in Escherichia coli using 5'-UUUUUUUUUAGGAUACAUAUGGUUAAAGU-3' oligonucleotide as substrate and DNA21P as primer in presence of [gamma32P]-ATP by PAGE analysis
Outline: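 Wild-type HIV-1 BH10 RT was expressed in E. coli and purified. RNase H activity was measured on a 31-nt RNA, 5′-³²P-labelled, annealed to a 21-nt DNA (31T/21P). Cleaved substrate was quantified without inhibitor (5% DMSO) and with compound over 0.2–100 µM. IC₅₀ values were taken from dose-response curves.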

[4] = system: Human immunodeficiency virus 2; test: Antiviral activity against HIV2 ROD infected in human MT4 cells assessed as protection against virus-induced cytopathic effect incubated for 5 days by MTT assay; settings: Human immunodeficiency virus 2, ISOLATE ROD, MT4, 120 h
[5] = system: Human immunodeficiency virus 1; test: Antiviral activity against HIV1 L1001 infected in human MT4 cells assessed as protection against virus-induced cytopathic effect incubated for 5 days by MTT assay; format: functional, organism-based; settings: Human immunodeficiency virus 1, L1001, MT4, 120 h
Outline: (§2)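 MT-4 cells (exponentially growing, resuspended at 6 × 10⁵ cells/mL) exposed to serial five-fold compound dilutions, then infected with mutant HIV-1 stock at 100–300 CCID₅₀; mock-infected wells run in parallel for cytotoxicity. Viability read by MTT at 540 and 690 nm on day 5. Median OD of three wells used; EC₅₀ is the concentration giving 50% protection from viral cytopathicity.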

[6] = system: Human immunodeficiency virus 1; test: Antiviral activity against HIV1 harboring reverse transcriptase K103N mutant infected in human MT4 cells assessed as protection against virus-induced cytopathic effect incubated for 5 days by MTT assay; format: functional, organism-based; settings: Human immunodeficiency virus 1, MT4, 120 h; outline: as §2
[7] = system: Human immunodeficiency virus 1; test: Antiviral activity against HIV1 harboring reverse transcriptase Y181C mutant infected in human MT4 cells assessed as protection against virus-induced cytopathic effect incubated for 5 days by MTT assay; format: functional, organism-based; settings: Human immunodeficiency virus 1, MT4, 120 h; outline: as §2
[8] = system: Human immunodeficiency virus 1; test: Antiviral activity against HIV1 harboring reverse transcriptase Y188L mutant infected in human MT4 cells assessed as protection against virus-induced cytopathic effect incubated for 5 days by MTT assay; format: functional, organism-based; settings: Human immunodeficiency virus 1, MT4, 120 h; outline: as §2
[9] = system: Human immunodeficiency virus 1; test: Antiviral activity against HIV1 harboring reverse transcriptase E138K mutant infected in human MT4 cells assessed as protection against virus-induced cytopathic effect incubated for 5 days by MTT assay; format: functional, organism-based; settings: Human immunodeficiency virus 1, MT4, 120 h
[10] = system: Human immunodeficiency virus 1; test: Antiviral activity against HIV1 harboring reverse transcriptase V106A/F227 mutant infected in human MT4 cells assessed as protection against virus-induced cytopathic effect incubated for 5 days by MTT assay; format: functional, organism-based; settings: Human immunodeficiency virus 1, MT4, 120 h; outline: as §2

Compound | EC50 [1] [µM] | EC50 [2] [µM] | CC50 (MT4) [µM] | IC50 [3] [µM] | EC50 [4] [µM] | EC50 [5] [µM] | EC50 [6] [µM] | EC50 [7] [µM] | EC50 [8] [µM] | EC50 [9] [µM] | EC50 [10] [µM]
Cc1c(O)c([N+](=O)[O-])cc2cc(C(=O)Nc3ccc(O)c(C(=O)O)c3)c(=O)oc12 | 113 | 121 | > 312 | 9.9 | 121 |  |  |  |  |  | 
COC(=O)c1cc(NC(=O)c2cc3cc([N+](=O)[O-])c(O)c(O)c3oc2=O)ccc1O |  | 3.94 | > 300 | 12.3 | 169 | 16.5 | 5.62 | 22.4 | 44.3 | 22.5 | 101
Cc1ccnc2c1NC(=O)c1cccnc1N2C1CC1 [NEVIRAPINE] | > 15 | 1.9 | > 15 |  |  | 0.7 | 2.85 |  | > 2.97 |  | > 5.78
CCC1CCN(C2CCN(C(=O)c3cc4cc([N+](=O)[O-])c(O)c(O)c4oc3=O)CC2)CC1 | 213 | 208 | > 280 | > 250 | > 280 |  |  |  |  |  | 
O=C(c1cc2cc([N+](=O)[O-])c(O)c(O)c2oc1=O)N1CCCN(S(=O)(=O)c2ccc3ccncc3c2)CC1 | 123 | 82.7 | > 231 | 68.5 | > 231 |  |  |  |  |  | 
